Results reported in article PMC3579011 (Molecular cancer research : MCR, 2012).
Positions of bridges follow the written chain, without caps; N, C: chain ends. No end group written: not given here.

Experiments:
[1] = test system: DU145, UMUC3 and J82 cells; experiment: LDH release with autophagy inhibitor, DU145, UMUC3, J82; assay type: cell-based, human; details: bafilomycin A1 40–400 nM added 1 hour prior to CLT1 (25 µg/ml) + FN, 24 hours
Method in brief: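 DU145, UMUC3 and J82 cells at about 50% confluence received 40 to 400 nmol/L bafilomycin A1 plus test peptide with fibronectin for 24 h. Cell death was measured as LDH release using a cytotoxicity detection kit. Values were normalized to background death of control cells treated without peptide in the same medium.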

DU145 cells [2] = experiment: Uptake of fluorescein-CLT1 by fluorescence microscopy, DU145; assay type: cell-based, human; details: nocodazole 10 µM, 24 hours, versus DMSO
Method in brief: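 DU145 cells were grown on vitronectin-coated coverslips and exposed 24 h to fluorescein-conjugated peptide alone or with nocodazole, with DMSO as vehicle. Cells were fixed in 4% paraformaldehyde and stained with DAPI. Uptake was scored by fluorescence microscopy at ×40 as the percentage of peptide-positive cells per optical field.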

DU145 cells [3] = experiment: LDH release cytotoxicity assay, DU145; assay type: cell-based
[4] = test system: bladder tumor cells (J82, T24, UMUC3, TCCSUP); experiment: LDH release cytotoxicity assay, bladder tumor cells; assay type: cell-based; details: CLT1 75 µg/ml, 24 hours; even in the presence of urine
angiogenic endothelium = details: cited from earlier work
[5] = test system: 786-0 kidney cancer cells; experiment: CLT1-induced cell death, 786-0; assay type: cell-based, human
[6] = test system: LC3 in UMUC3 and J82 cells; experiment: LC3 conversion; assay type: cell-based, human; details: CLT1 25 µg/ml, 2% serum + FN, 24 hours
Method in brief: (§1)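 Cells were lysed by subcellular protein fractionation to obtain the cytoplasmic fraction, or in 2× SDS sample buffer. Proteins were run on SDS-PAGE and transferred to PVDF, with 0.05% Ponceau S staining to check equal loading. Blots were blocked in 5% BSA and probed overnight at 4°C with anti-cathepsin D or anti-LC3B, then detected with peroxidase-conjugated anti-rabbit or anti-mouse IgG and enhanced chemiluminescence.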

[7] = test system: primary human bladder epithelial cells (HBEC); experiment: LDH release cytotoxicity assay, primary bladder epithelial cells; assay type: cell-based; details: CLT1 75 µg/ml, 24 hours
Method in brief: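 Primary human bladder epithelial cells were kept in serum-free Prostalife basal medium with supplements at 37°C and 5% CO2, and treated at about 50% confluence. Peptide diluted in water was added for 24 h in 2% serum alone, or with fibronectin or fibrinogen. Cell death was read as LDH release, expressed as a percentage of maximal release from camptothecin plus 100 nmol/L staurosporine.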

[8] = test system: cathepsin D (lysosome leakage) in DU145, UMUC3 and J82 tumor cells; experiment: Cathepsin D in cytosolic fraction; assay type: cell-based, human; details: CLT1 75 µg/ml, 24 hours
Method in brief: as §1

[9] = test system: bladder and prostate tumor cells; experiment: Internalization of fluorescein-CLT1 with fibronectin or fibrinogen; assay type: cell-based, human; details: FN or FG each 30 µg/ml
Method in brief: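 Cells were grown on vitronectin-coated coverslips and incubated 24 h with fluorescein-conjugated peptide in 2% serum with fibronectin or fibrinogen. They were then fixed in 4% paraformaldehyde and mounted in DAPI-containing medium. Internalization was scored by fluorescence microscopy at ×40 as the percentage of peptide-positive cells per optical field.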

[10] = test system: human bladder (J82, T24, UMUC3, TCCSUP), prostate (DU145), kidney (RCC4), breast (MDA-MB-231) and lung (A549) tumor cell lines; experiment: LDH release cytotoxicity assay, panel of tumor cell lines; assay type: cell-based; details: without CLT1

For `CO/C1=C\C(C)=C\[C@@H](C)[C@@H](O)[C@@H](C)C/C(C)=C/C=C/[C@H](OC)[C@@H]([C@@H](C)[C@@H](O)[C@H](C)[C@@]2(O)C[C@@H](O)[C@H](C)[C@@H](C(C)C)O2)OC1=O` [bafilomycin A1, Bafilomycin A1], which “effect on CLT1 cytotoxicity (LDH release)” value [1] is on record?
The value was “significantly reduced”.

With `COC(=O)Nc1nc2ccc(C(=O)c3cccs3)cc2[nH]1` [nocodazole, reference compound] as the molecule, how does the “effect on CLT1 uptake” value (DU145 cells [2]) read?
The value was “inhibited”.

What about the “effect on CLT1 cytotoxicity (LDH release)” value (DU145 cells [3]; nocodazole 10 µM, CLT1 75 µg/ml, 24 hours, versus DMSO) of the same molecule?
Its value is “significantly reduced”.

With “CGLIIQKNEC (disulfide 1-10 (inferred)) [CLT1]” as the molecule, how does the “CLT1 concentration at which cytotoxicity reached a plateau” value (DU145 cells [3]; CLT1 7.5–150 µg/ml, 2% serum + 30 µg/ml fibronectin, 24 hours, LDH release) read?
Its value is 75 µg/mL.

And the “cell death in the absence of plasma fibronectin” value (DU145 cells [3]; prostate tumor cells, FN-depleted serum)?
Its value is “minimal cell death”.

And the “cell death of bladder cancer cells” value [4]?
Its value is “extensive cell death”.

And the “anti-angiogenic activity in vivo” value (angiogenic endothelium)?
The value was “strong anti-angiogenic activity”.

What about the “sensitivity to CLT1-induced cell death” value [5] of the same molecule?
The value was “largely resistant”.

What about the “LC3 conversion (autophagy marker)” value [6] of the same molecule?
Its value is “causes LC3 conversion”.

And the “cytotoxic activity in primary bladder epithelial cells” value [7]?
The value was “largely inactive”.

And the “cathepsin D in cytoplasmic fraction (indicator for lysosome leakage)” value [8]?
Its value is “increased concentrations”.

For fibrinogen, which “effect on CLT1 uptake / internalization” value [9] is on record?
The value was “largely prevents”.

For fibronectin, which “effect on CLT1 uptake / internalization” value [9] is on record?
The value was “supports”.

What about the “fibronectin concentration at which CLT1 cytotoxicity occurred” value (DU145 cells [3]; FN-depleted serum, CLT1 75 µg/ml, FN 3–100 µg/ml, within 24 hours, LDH release) of the same molecule?
The value was 10 µg/mL.

And the “effect of protein alone on tumor cell fate” value [10]?
The value was “no effect”.
